Series [1] in a line: Ratio of unbound AUC in brain to plasma of […] rat at 0.4 or 1 mg/kg, iv and 1 or 5 mg/kg, po. Type of series: ADME, organism-based. A digest of the protocol:
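Rat PK: iv dosing at 0.4 or 1 mg/kg as a 60% PEG solution and oral dosing at 1 or 5 mg/kg as an aqueous suspension in 1% methylcellulose. The ratio is unbound brain AUC over unbound plasma AUC. Unbound clearance was taken as CL/fu, where fu is the fraction unbound in plasma.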

Series [2] has as its target High affinity nerve growth factor receptor (Homo sapiens, UniProt P04629). Nature of the series: Inhibition of TrkA (unknown origin) by FRET method. A digest of the protocol:
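Biochemical IC50 determination from a 10-point dose-response in an enzymatic Z′-LYTE assay. Labeled-peptide phosphorylation was read by FRET under the vendor's protocols.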

Series [3] concerns the target T1, Mitogen-activated protein kinase kinase kinase 12 (Homo sapiens) (UniProt Q12852).
T1 sequence (whole entry): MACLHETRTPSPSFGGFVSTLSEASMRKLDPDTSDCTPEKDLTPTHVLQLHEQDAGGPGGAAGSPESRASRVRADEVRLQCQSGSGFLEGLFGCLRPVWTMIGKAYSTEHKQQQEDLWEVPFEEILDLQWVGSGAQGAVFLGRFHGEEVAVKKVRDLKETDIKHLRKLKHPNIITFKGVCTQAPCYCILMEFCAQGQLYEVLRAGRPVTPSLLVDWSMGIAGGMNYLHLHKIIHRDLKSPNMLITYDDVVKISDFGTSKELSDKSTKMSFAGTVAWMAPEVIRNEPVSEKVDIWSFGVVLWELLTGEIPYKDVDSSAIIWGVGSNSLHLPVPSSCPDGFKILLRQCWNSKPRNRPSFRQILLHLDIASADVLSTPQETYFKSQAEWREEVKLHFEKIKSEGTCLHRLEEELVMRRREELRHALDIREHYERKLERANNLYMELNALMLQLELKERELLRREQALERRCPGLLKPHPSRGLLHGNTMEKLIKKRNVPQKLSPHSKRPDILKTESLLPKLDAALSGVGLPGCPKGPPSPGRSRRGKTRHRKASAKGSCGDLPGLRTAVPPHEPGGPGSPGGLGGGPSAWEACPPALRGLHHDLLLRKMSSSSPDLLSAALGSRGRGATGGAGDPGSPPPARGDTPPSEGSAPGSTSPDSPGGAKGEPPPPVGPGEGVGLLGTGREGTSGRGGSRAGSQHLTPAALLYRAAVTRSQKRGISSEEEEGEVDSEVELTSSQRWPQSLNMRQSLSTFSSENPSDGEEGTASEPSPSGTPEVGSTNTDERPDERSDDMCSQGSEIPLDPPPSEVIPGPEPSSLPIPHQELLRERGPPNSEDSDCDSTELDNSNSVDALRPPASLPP
Nature of the series: Inhibition of Flag DLK (unknown origin) transfected in HEK293 cells assessed as reduction of phosphorylation of MKK7 at 0.1 to 10 uM incubated for 5 hrs measured by Western blot analysis. Type of series: cell-based. In outline: (§1)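 HEK293 cells were transfected with Flag-tagged DLK, with kinase-dead DLK K152A as comparator, 24 h before compound addition. Cells were then exposed to compound for 5 h. Phospho-MKK4, phospho-MKK7, phospho-JNK and phospho-c-Jun were probed.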
(Immunoblotting shows a protein as a band on a membrane.)

Series [4] deals with Mitogen-activated protein kinase kinase kinase 9 (Homo sapiens, UniProt P80192). Nature of the series: Inhibition of MLK1 (unknown origin) at 1 uM by FRET method. A digest of the protocol:
(§2)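 Single-point screen at 1 uM against a panel of 58 representative kinases. Readout was labeled-peptide phosphorylation by FRET (Z′-LYTE), using the vendor's protocols.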

Series [5] addresses T2, Mitogen-activated protein kinase kinase kinase 12 (Homo sapiens, UniProt Q12852).
T2 sequence (Q12852 whole entry): T1 sequence (whole entry)
The series can be described thus: Inhibition of N-terminally GST- tagged human DLK catalytic domain (1 to 520 amino acids) using N-terminally HIS-tagged MKK4 K131M as substrate incubated for 60 mins by TR-FRET assay.

Another series deals with Rattus norvegicus. The series can be described thus: Free clearance in […] rat at 0.4 or 1 mg/kg, iv and 1 or 5 mg/kg, po. It is filed as ADME, organism-based. As to conditions: in vivo. In outline:
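Rat PK used iv dosing at 0.4 or 1 mg/kg in 60% PEG solution and po dosing at 1 or 5 mg/kg as an aqueous 1% methylcellulose suspension. Free clearance is CL/fu, where fu is the fraction unbound in plasma.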

The target in series [6] is Serine/threonine-protein kinase PLK1 (Homo sapiens) (UniProt P53350). The series can be described thus: Inhibition of PLK1 (unknown origin) at 1 uM by FRET method. In outline:
as §2

Series [7] has as its target CDK8/Cyclin C (Homo sapiens) (UniProt P49336+P24863). The series can be described thus: Inhibition of […]/cyclinC (unknown origin) at 1 uM by FRET method. Type of series: protein-complex assay. In outline:
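SelectScreen panel of 58 kinases, each tested at a single 1 µM compound concentration. Read-out was Z′-LYTE FRET of labeled peptide phosphorylation, run by the vendor's protocols, reported as percent inhibition.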

The test system of a further series is Mus musculus. Nature of the series: Unbound fraction in brain in mouse at 50 mg/kg, po at 6 hr. It is filed as ADME, organism-based. As to conditions: in vivo.
Series [8] concerns the target 5'-AMP-activated protein kinase catalytic subunit alpha-1 (Homo sapiens) (UniProt Q13131). Nature of the series: Inhibition of PRKAA1 (unknown origin) at 1 uM by FRET method. A digest of the protocol:
as §2

The target of series [9] is T1, Mitogen-activated protein kinase kinase kinase 12 (Homo sapiens). Nature of the series: Inhibition of Flag DLK (unknown origin) transfected in HEK293 cells assessed as reduction of phosphorylation of c-Jun at 0.1 to 10 uM incubated for 5 hrs measured by Western blot analysis. Type of series: cell-based. In outline:
as §1

For series [10] the target is unchanged. Nature of the series: Inhibition of Flag DLK (unknown origin) transfected in HEK293 cells assessed as reduction of phosphorylation of MKK4 at 0.1 to 10 uM incubated for 5 hrs measured by Western blot analysis. It is filed as cell-based. A digest of the protocol:
as §1

Series [11] concerns the target Dual specificity mitogen-activated protein kinase kinase 7 (Homo sapiens, UniProt O14733). Nature of the series: Inhibition of MKK7 (unknown origin) using KFMMpTPYVVTR substrate incubated for 1 hr measured by MpTPpYV probe-based fluorescence polarization assay. On the technique in general: In fluorescence polarisation assays a small probe gives low polarisation when free and higher when bound to something large.

The target of series [12] is Tyrosine-protein kinase SYK (Homo sapiens) (UniProt P43405). Nature of the series: Inhibition of Syk (unknown origin) at 1 uM by FRET method. In outline:
as §2

Series [13] deals with Dual specificity mitogen-activated protein kinase kinase 4 (Homo sapiens, UniProt P45985). Nature of the series: Inhibition of MKK4 (unknown origin) using KFMMTPpYVVTR substrate incubated for 1 hr measured by MpTPpYV probe-based fluorescence polarization assay. In outline: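 MKK4 at 30 nM was incubated with 100 µM KFMMTPpYVVTR peptide, 5 µM ATP and 3.3 nM fluorescent MpTPpYV probe. Buffer was 50 mM HEPES pH 7.5 with 5 mM MgCl2 and 10 mM DTT. Reaction ran 1 h at 23 °C, was stopped with EDTA plus anti-phospho-JNK antibody, and read by FP (ex 633/em 670 nm). Activity was normalized to the positive control.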

The target in series [14] is Receptor-type tyrosine-protein kinase FLT3 (Homo sapiens, UniProt P36888). The series can be described thus: Inhibition of Flt3 (unknown origin) by FRET method.
In series [15] the target is T2, Mitogen-activated protein kinase kinase kinase 12. Nature of the series: Inhibition of Dox inducible human DLK transfected in HEK293 cells assessed as reduction in JNK phosphorylation incubated for 5.5 hrs measured by Hoechst 33342 staining based imaging analysis. Type of series: cell-based.

Structures are written as SMILES. The source made the active and inactive calls. No cut-off for these calls is given here.

Chain of Serine/threonine-protein kinase PLK1 (Homo sapiens) (P53350 whole entry): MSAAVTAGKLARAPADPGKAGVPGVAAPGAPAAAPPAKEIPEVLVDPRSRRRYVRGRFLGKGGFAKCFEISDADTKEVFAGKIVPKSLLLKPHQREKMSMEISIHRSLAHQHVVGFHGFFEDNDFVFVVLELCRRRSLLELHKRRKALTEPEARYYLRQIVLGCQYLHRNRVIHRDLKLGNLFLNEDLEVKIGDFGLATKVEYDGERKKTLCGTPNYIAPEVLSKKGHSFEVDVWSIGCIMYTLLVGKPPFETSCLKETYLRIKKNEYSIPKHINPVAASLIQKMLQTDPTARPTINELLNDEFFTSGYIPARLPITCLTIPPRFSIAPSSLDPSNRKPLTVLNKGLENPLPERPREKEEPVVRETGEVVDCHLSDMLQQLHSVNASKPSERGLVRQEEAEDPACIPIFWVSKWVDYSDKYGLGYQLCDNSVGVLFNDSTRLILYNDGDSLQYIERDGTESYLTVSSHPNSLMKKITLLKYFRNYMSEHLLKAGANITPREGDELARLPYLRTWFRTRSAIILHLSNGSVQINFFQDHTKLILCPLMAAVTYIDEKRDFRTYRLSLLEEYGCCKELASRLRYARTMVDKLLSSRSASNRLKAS
Chain of Receptor-type tyrosine-protein kinase FLT3 (P36888 whole entry): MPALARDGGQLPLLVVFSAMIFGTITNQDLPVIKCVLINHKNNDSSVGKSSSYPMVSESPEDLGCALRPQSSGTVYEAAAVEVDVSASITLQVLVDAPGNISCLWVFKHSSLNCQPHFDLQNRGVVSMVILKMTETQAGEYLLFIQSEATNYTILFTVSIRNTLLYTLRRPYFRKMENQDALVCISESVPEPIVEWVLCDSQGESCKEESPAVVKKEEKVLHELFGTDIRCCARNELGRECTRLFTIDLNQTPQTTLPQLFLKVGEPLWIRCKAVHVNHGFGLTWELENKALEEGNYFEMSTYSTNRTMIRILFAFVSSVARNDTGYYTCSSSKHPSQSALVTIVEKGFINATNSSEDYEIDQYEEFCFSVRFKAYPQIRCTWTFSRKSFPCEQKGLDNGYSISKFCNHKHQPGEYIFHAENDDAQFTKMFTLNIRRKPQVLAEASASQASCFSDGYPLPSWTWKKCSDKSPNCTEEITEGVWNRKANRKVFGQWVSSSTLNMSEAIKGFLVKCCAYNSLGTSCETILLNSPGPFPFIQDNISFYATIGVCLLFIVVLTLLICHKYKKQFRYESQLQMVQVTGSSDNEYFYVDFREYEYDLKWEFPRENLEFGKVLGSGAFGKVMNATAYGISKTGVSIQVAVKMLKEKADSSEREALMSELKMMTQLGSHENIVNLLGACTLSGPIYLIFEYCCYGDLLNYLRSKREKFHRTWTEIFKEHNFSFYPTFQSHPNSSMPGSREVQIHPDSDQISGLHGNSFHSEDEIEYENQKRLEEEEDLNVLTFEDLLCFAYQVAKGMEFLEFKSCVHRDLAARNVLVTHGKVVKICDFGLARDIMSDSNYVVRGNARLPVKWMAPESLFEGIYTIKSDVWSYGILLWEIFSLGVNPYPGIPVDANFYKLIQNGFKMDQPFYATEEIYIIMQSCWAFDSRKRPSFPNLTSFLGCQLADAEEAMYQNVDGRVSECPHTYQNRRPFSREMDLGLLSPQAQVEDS
Chain of Dual specificity mitogen-activated protein kinase kinase 4 (P45985 whole entry): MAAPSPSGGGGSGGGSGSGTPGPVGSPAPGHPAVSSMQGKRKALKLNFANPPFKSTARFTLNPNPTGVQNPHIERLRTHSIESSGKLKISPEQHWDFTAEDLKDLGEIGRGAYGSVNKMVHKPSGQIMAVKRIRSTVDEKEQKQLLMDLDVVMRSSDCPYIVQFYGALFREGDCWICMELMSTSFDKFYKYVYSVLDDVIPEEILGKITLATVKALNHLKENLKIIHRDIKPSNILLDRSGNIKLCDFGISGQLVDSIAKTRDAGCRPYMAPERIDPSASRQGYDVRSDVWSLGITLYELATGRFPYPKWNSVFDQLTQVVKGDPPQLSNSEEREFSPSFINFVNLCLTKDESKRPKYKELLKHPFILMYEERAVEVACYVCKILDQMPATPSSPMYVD
Chain of High affinity nerve growth factor receptor (P04629 whole entry): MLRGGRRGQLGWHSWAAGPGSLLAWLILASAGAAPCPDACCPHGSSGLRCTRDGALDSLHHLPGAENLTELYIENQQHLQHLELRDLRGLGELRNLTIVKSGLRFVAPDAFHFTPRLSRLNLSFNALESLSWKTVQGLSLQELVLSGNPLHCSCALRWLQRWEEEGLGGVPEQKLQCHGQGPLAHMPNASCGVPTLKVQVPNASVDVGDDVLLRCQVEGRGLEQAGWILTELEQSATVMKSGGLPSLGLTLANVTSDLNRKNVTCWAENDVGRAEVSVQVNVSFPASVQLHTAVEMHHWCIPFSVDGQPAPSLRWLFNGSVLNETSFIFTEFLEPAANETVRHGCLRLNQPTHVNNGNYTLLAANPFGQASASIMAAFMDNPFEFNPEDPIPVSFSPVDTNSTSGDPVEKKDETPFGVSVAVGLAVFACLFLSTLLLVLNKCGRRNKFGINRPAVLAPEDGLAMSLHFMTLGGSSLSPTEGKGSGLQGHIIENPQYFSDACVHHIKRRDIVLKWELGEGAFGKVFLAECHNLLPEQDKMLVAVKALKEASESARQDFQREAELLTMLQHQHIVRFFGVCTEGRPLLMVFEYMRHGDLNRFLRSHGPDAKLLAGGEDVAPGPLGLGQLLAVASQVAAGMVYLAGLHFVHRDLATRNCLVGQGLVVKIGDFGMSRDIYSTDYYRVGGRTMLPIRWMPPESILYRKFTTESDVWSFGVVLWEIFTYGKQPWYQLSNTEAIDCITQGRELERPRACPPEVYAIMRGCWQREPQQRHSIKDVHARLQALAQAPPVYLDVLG
Chain of Mitogen-activated protein kinase kinase kinase 9 (P80192 whole entry, looked up): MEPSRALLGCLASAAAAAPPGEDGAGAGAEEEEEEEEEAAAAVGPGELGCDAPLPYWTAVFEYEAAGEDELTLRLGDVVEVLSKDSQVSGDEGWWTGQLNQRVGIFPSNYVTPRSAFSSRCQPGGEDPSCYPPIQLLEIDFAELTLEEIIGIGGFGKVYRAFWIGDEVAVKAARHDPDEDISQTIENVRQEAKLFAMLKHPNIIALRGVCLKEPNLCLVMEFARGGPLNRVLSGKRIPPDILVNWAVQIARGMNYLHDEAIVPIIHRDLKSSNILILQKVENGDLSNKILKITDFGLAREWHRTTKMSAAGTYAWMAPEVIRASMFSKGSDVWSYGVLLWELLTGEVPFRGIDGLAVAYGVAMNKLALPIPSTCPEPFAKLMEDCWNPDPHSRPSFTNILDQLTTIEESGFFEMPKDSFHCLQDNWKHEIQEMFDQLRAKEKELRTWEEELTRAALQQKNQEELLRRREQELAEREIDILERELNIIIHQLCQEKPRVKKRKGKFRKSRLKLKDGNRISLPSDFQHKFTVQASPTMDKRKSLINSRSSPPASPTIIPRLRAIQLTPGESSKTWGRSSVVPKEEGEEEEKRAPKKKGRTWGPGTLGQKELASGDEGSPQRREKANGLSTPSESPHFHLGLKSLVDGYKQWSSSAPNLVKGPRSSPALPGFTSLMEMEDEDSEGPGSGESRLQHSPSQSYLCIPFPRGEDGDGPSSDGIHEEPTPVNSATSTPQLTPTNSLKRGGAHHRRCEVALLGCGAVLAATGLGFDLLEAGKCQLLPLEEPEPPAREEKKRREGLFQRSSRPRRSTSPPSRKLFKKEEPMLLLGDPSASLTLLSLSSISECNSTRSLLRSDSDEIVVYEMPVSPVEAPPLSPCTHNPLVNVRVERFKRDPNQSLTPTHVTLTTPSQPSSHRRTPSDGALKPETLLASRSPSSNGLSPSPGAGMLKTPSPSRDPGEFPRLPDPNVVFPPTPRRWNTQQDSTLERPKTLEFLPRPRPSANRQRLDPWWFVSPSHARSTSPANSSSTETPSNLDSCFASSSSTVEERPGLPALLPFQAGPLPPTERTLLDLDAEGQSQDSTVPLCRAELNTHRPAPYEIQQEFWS
Chain of Dual specificity mitogen-activated protein kinase kinase 7 (O14733 whole entry): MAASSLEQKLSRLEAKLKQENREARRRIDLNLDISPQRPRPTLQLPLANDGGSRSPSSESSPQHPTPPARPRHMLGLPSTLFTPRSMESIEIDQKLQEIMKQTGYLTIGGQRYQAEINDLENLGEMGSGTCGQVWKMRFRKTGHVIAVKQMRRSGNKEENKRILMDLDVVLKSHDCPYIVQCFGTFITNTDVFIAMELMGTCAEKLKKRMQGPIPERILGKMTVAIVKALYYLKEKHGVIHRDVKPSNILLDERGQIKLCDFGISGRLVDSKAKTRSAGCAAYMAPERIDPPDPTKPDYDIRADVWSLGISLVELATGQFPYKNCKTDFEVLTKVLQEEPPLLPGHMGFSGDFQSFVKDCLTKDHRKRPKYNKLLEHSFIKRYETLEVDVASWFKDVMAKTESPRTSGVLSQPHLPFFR
Chain of 5'-AMP-activated protein kinase catalytic subunit alpha-1 (Homo sapiens) (Q13131 whole entry, looked up): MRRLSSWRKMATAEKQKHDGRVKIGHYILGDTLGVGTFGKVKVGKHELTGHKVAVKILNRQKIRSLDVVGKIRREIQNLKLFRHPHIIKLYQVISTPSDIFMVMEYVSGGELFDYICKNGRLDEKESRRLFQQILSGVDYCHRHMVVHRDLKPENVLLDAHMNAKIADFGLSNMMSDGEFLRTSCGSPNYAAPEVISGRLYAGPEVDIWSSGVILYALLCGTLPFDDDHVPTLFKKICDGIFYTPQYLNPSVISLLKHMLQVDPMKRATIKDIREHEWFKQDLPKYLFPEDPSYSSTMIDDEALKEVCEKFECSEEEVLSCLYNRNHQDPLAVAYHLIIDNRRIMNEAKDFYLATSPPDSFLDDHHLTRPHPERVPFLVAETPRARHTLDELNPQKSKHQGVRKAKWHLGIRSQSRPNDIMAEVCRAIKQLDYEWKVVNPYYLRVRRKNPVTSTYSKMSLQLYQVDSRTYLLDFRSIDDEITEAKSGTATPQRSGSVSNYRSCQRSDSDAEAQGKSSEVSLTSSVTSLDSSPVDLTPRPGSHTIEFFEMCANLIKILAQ

As for `N#Cc1ccnc(Nc2cc(C3CCN(C4COC4)CC3)n(C3CCCC3)n2)c1`, the Kp uu in series [1] was 0.35. The IC50 is 464 nM in series [2]; over 5000 nM in [11]; over 5000 nM in series [13]; 322 nM in series [14]; 536 nM in series [15]. Besides, the inhibition entry in [3], in series [9] and in series [10] was “Active” in each case. Further, the inhibition in series [4] was found to be 4.4%; in series [6], 7.3%; in series [7] it was 11.6%; in series [8], 1.8%; in series [12], 41.2%. In series [5], this compound showed a Ki of 42 nM. For the same compound, in the series with Rattus norvegicus, the CL free was 327 mL/min/kg. For the same compound, the “Drug uptake(free)” value in the series with Mus musculus came out at 0.05 µM.

As usually defined, the IC50 is the midpoint of a concentration-inhibition curve. A word on the inhibition: it is the percentage by which the read-out fell short of the control. The term Ki denotes the equilibrium dissociation constant of an inhibitor or competing ligand from its target. Read a high Ki as weaker binding.
